This note sets out measurements from ChEMBL document CHEMBL3352616, “Quinazoline-sulfonamides with potent inhibitory activity against the α-carbonic anhydrase from Vibrio cholerae” (Bioorg Med Chem, 2014).

Broadly, the Ki is a measure of affinity in units of concentration, obtained from inhibition or displacement. High values mean weaker binding, low ones tighter binding.

A short description of the assay: Inhibition of Vibrio cholerae alpha-carbonic anhydrase preincubated for 15 mins by stopped-flow CO2 hydration assay. Summed up:
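Stopped-flow CO2 hydration assay, phenol red 0.2 mM read at 557 nm, 20 mM Hepes pH 7.4 with 20 mM NaBF4 for ionic strength. Initial rates followed 10–100 s, CO2 1.7–17 mM. Inhibitor (10 mM DMSO stock, buffer dilutions down to 0.01 nM) preincubated with enzyme 15 min at RT. Uncatalyzed rate subtracted; Ki by nonlinear least squares and Cheng–Prusoff, mean of ≥3 determinations.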
Take `COc1cccc2c(=O)n(Cc3ccccc3)c(SCC(=O)Nc3ccc(S(N)(=O)=O)cc3)nc12`: the Ki was > 10000 nM.

`CC(=O)Nc1nnc(S(N)(=O)=O)s1` [ACETAZOLAMIDE]: the Ki was found to be […].

Turning to `NS(=O)(=O)c1ccc(NC(=O)CSc2nc3ccc([N+](=O)[O-])cc3c(=O)n2Cc2ccccc2)cc1`, the Ki is > 10000 nM.

For the compound `Cc1cccc2c(=S)n(Cc3ccccc3)c(SCC(=O)Nc3ccc(S(N)(=O)=O)cc3)nc12`, affinity was put at a Ki of 8.7 nM. This lies in the single-digit nanomolar range.

For `COc1ccc2nc(SCC(=O)Nc3ccc(S(N)(=O)=O)cc3)n(Cc3ccccc3)c(=O)c2c1`, the Ki was > 10000 nM.

`COc1cccc2c(=S)n(Cc3ccccc3)c(SCC(=O)Nc3ccc(S(N)(=O)=O)cc3)nc12` came in with a Ki of 7.9 nM.

On to `Cc1ccc2nc(SCC(=O)Nc3ccc(S(N)(=O)=O)cc3)n(Cc3ccccc3)c(=S)c2c1`, for which the Ki is 5.5 nM.

Compound `C=CCn1c(SCC(=O)Nc2ccc(S(N)(=O)=O)cc2)nc2ccc([N+](=O)[O-])cc2c1=O` had a Ki of 6.6 nM.

Take `Cc1cccc2nc(SCC(=O)Nc3ccc(S(N)(=O)=O)cc3)n(Cc3ccccc3)c(=S)c12`: the Ki came to 7.7 nM.

Consider `Cc1ccc2nc(SCC(=O)Nc3ccc(S(N)(=O)=O)cc3)n(Cc3ccccc3)c(=O)c2c1`, for which the Ki was found to be 2.7 nM. This Ki is about 2.9-fold lower than that of the compound before.

`Cc1cccc2c(=O)n(Cc3ccccc3)c(SCC(=O)Nc3ccc(S(N)(=O)=O)cc3)nc12` came in with a Ki of 8.5 nM.

With `NS(=O)(=O)c1ccc(NC(=O)CSc2nc3ccc([N+](=O)[O-])cc3c(=S)n2Cc2ccccc2)cc1`, the inhibition constant Ki was > 10000 nM.

For the compound `C=CCn1c(SCC(=O)Nc2ccc(S(N)(=O)=O)cc2)nc2ccc(C)cc2c1=O`, the Ki came to 6 nM. This counts as single-digit nanomolar.
